The values that follow come from ChEMBL document CHEMBL1125444 (J Med Chem, 1992).

The target of experiment [1] is Serotonin 1 (5-HT1) receptor (Rattus norvegicus, UniProt P28564+P30940+P19327+P28565). Description: The ability to inhibit [3H]5-HT binding to 5-hydroxytryptamine 1 receptor in rat cortex.
Experiment [2] addresses 5-hydroxytryptamine receptor 4 (Rattus norvegicus) (UniProt Q62758). Description: Relaxation of carbachol induced contractions of rat tunica muscularis mucosae. The essentials:
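Rat esophagus tunica muscularis mucosae strips, equilibrated 30 min, then contracted isometrically with carbachol (3 μM) to a stable tonic plateau within 20 min. Test agent added cumulatively to relax the strip. Buffer held corticosterone acetate (30 μM), fluoxetine (1 μM) and pargyline (10 μM).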

For experiment [3], the target named is T1, Alpha-1A adrenergic receptor (Rattus norvegicus, UniProt P43140).
T1 sequence (P43140 whole entry): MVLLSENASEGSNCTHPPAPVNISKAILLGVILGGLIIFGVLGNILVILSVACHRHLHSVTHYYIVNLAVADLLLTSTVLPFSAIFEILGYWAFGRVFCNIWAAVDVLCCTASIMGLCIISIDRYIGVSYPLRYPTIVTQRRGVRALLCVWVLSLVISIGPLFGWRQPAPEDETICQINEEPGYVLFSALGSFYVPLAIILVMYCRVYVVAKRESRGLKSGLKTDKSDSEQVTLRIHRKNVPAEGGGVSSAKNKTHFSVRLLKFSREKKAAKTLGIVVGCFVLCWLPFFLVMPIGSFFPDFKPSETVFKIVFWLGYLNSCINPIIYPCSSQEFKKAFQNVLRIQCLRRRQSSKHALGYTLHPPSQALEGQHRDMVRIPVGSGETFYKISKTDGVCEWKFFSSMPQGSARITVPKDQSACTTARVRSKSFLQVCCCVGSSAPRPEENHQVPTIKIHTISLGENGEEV
Description: The ability to inhibit [3H]prazosin binding to Alpha-1 adrenergic receptor in rat whole brain.

Experiment [4] addresses Adrenergic receptor beta (Rattus norvegicus, UniProt P18090+P10608+P26255). The experiment can be described thus: The ability to inhibit [3H]dihydroalprenolol prenolol binding to Beta adrenergic receptor in rat whole brain.
For experiment [5], the target named is D(1A) dopamine receptor (Rattus norvegicus, UniProt P18901). Description: The ability to inhibit [3H]-SCH- 23390 binding to Dopamine receptor D1 in rat striata.
Sequence of D(1A) dopamine receptor (P18901 whole entry): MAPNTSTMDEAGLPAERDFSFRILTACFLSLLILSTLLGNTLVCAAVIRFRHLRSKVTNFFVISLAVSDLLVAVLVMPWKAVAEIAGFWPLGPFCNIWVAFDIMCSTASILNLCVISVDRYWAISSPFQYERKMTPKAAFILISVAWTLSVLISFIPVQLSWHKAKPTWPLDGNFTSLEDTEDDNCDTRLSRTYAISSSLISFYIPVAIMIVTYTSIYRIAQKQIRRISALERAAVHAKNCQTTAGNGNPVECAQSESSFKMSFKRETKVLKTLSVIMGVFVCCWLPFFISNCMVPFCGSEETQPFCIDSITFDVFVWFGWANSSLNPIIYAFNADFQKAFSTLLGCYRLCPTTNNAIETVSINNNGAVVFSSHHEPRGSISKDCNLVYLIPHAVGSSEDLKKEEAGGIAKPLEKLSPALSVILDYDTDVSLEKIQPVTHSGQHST
Experiment [6] is described as follows: %E relative to serotonin is 100%. In kind it is functional.
Experiment [7] deals with T2, Serotonin 3 (5-HT3) receptor (Rattus norvegicus, UniProt P35563+Q9JJ16).
T2 sequence (P35563 whole entry): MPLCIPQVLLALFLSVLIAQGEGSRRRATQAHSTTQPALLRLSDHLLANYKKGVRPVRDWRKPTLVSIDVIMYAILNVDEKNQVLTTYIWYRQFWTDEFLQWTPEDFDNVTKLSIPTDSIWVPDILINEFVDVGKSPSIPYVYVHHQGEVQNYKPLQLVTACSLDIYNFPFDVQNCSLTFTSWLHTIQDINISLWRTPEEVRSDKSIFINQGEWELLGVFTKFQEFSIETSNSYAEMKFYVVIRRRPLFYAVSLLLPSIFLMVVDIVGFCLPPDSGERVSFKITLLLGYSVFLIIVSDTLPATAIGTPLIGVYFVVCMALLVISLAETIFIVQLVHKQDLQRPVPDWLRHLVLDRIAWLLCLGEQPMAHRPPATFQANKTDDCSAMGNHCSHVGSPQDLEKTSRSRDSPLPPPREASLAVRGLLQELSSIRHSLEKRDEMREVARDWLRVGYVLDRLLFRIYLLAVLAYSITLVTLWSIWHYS
T2 sequence (Q9JJ16 whole entry): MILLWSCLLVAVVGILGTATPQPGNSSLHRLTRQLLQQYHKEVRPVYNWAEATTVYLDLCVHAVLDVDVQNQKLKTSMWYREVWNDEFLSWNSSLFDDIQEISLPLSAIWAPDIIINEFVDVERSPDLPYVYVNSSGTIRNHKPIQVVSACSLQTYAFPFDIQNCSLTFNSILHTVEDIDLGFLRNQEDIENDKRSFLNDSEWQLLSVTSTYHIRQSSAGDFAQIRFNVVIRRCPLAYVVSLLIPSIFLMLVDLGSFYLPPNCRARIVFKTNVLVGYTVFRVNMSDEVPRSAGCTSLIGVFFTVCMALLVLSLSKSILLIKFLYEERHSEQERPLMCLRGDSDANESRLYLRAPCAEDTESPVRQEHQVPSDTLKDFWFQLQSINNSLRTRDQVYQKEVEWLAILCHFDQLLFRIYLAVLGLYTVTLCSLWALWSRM
The experiment can be described thus: Inhibition of [3H]GR-65630 binding to 5-hydroxytryptamine 3 receptor. The experiment is classed as protein-complex assay.

Experiment [8] addresses Serotonin 2 (5-HT2) receptor (Rattus norvegicus, UniProt P30994+P08909+P14842). Description: The ability to inhibit [3H]ketanserin binding to 5-hydroxytryptamine 2 receptor in rat whole brain.
Experiment [9] has as its target T2, Serotonin 3 (5-HT3) receptor. The experiment can be described thus: The ability to inhibit [3H]GR-65630 binding to 5-hydroxytryptamine 3 receptor in rat brain cortices. The experiment is classed as tissue-based. In outline:
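Membranes from male rat brain cortices incubated with [3H]GR65630 (0.2 nM) as radioligand.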

Experiment [10] addresses T3, Adrenergic receptor alpha-2 (Rattus norvegicus, UniProt P22086+P19328+P22909).
T3 sequence (P22086 whole entry): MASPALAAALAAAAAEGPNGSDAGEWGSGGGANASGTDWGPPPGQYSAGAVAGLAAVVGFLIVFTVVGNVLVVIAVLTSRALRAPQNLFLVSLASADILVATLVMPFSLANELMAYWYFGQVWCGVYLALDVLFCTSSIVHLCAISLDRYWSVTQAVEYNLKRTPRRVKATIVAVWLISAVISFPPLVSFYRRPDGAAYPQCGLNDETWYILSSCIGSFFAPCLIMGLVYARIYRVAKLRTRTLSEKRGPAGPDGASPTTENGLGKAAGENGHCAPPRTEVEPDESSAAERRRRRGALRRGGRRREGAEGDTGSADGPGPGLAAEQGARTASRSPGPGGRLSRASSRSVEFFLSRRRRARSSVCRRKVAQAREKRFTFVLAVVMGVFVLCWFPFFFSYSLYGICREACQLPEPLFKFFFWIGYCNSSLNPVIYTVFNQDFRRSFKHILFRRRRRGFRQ
T3 sequence (P19328 whole entry): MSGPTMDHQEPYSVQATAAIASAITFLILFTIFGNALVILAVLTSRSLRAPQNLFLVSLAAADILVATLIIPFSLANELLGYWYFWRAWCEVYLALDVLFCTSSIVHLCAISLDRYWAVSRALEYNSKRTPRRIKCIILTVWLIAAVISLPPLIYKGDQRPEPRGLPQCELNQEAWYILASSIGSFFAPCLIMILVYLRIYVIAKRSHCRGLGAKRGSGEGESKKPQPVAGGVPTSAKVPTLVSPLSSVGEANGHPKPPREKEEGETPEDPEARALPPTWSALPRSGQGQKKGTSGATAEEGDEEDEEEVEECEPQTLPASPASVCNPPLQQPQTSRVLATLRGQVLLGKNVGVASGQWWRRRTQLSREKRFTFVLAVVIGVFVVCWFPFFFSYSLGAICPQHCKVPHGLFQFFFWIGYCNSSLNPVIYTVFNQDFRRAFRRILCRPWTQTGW
T3 sequence (P22909 whole entry): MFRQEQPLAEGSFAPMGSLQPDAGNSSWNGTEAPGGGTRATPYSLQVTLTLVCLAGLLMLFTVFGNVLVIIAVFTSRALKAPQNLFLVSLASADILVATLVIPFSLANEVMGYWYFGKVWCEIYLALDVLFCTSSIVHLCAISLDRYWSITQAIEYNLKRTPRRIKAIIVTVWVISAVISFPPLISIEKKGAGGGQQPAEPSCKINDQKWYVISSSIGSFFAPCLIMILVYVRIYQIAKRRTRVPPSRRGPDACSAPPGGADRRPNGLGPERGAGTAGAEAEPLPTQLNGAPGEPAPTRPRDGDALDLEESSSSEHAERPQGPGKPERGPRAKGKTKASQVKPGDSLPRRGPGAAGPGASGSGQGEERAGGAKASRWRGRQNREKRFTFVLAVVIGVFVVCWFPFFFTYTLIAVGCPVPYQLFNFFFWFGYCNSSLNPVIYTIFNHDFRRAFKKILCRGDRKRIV
Description: The ability to inhibit [3H]rauwolscine binding to alpha-2 adrenergic receptor in rat cortex.

Experiment [11] concerns the target D(2) dopamine receptor (Rattus norvegicus, UniProt P61169). Description: The ability to inhibit [3H]domperidone binding to dopamine receptor D2 in rat striata.

Sequence of 5-hydroxytryptamine receptor 4 (Rattus norvegicus) (Q62758 whole entry): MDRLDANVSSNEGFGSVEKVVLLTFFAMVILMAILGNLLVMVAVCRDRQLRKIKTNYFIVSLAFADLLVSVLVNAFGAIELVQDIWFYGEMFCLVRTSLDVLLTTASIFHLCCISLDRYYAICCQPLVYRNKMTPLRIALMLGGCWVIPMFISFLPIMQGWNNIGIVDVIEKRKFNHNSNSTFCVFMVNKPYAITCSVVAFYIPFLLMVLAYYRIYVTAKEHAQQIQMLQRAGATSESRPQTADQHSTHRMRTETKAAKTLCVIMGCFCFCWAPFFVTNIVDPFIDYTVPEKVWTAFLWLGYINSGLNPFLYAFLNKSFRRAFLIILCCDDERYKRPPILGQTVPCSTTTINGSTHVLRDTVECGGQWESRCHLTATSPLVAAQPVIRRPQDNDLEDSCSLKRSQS
Sequence of D(2) dopamine receptor (P61169 whole entry): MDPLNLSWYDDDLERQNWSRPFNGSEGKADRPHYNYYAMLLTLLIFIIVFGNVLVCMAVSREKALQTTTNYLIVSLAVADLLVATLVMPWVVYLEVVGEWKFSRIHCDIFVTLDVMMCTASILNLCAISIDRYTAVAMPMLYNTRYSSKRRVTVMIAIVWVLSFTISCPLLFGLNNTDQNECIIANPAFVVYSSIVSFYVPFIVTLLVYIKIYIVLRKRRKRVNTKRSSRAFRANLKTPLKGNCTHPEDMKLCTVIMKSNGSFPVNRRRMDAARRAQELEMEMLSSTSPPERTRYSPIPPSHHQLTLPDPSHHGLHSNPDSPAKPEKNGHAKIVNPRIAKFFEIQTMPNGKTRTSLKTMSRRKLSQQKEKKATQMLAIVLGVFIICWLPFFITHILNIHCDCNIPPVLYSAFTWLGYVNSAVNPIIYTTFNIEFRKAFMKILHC

On to `COc1cc(N)c(Cl)cc1C(=O)NC1CCN(CCCOc2ccc(F)cc2)CC1OC` (centres undefined) [CISAPRIDE], for which the Ki (commonly a dissociation constant, usually derived from enzyme kinetics or from competition with a known ligand) was above 10000 nM in experiment [1], 30 nM in experiment [3], above 10000 nM in experiment [4] and 1700 nM in experiment [5]. The compound further registered an ED50 in experiment [2] of 54.7 nM. Moreover, the E in [6] amounted to 105%.
As for `COc1cc(N)c(Cl)cc1C(=O)NCC1CCN2CCCC12` (stereo in doubt; 1A) [listing 1 of 2 here], affinity in [7] was put at a Ki of 104 nM.
Regarding `O=C(NC1CCN2CCCC12)c1ccccc1` (centres undefined), the ED50 in experiment [2] was above 10000 nM. The Ki in experiment [7] was above 200 nM.
For `CCOc1cc(N)c(Cl)cc1C(=O)NC1CCN2CCCC12` (stereo in doubt; 1K) [listing 1 of 2 here], affinity in experiment [7] was put at a Ki of 99 nM. This counts as double-digit nanomolar.
Turning to `CC(C)n1c(=O)n(C(=O)CC2CC3CCC(C2)N3C)c2ccccc21` (centres undefined), the Ki in [1], in experiment [8], in experiment [9], in experiment [3], in experiment [10] and in experiment [4] was above 10000 nM each time. Moreover, the Ki in experiment [5] and in [11] was above 10000 nM each time. Moreover, the ED50 in experiment [2] was found to be 40.2 nM. Further, the E in experiment [6] was above 111%.
Take `CCOc1cc(N)c(Cl)cc1C(=O)NCC1CCN2CCCC12` (centres undefined): the ED50 in experiment [2] turned out to be 1380 nM. Also, the affinity in [7], expressed as Ki, was 25 nM.
For `COc1cc(N)c(Cl)cc1C(=O)NC1CCN2CCCC12` (stereo in doubt; 1F) [listing 1 of 2 here], in experiment [2], the ED50 amounted to 187 nM.
On the same count and under the same terms, then `NCCc1c[nH]c2ccc(O)cc12`, with 16 nM.
For the compound `COc1cc(N)c(Cl)cc1C(=O)NCC1CCN2CCCC12` (stereo in doubt; 1A) [listing 2 of 2 here], the ED50 in experiment [2] stood at 64 nM.
With `CCOc1cc(N)c(Cl)cc1C(=O)NC1CCN2CCCC12` (stereo in doubt; 1K) [listing 2 of 2 here], in experiment [2], the ED50 is above 10000 nM.
Regarding `COc1cc(N)c(Cl)cc1C(=O)NC1CCN2CCCC12` (stereo in doubt; 1J) [listing 1 of 2 here], the ED50 in experiment [2] came to 3450 nM.
`COc1cc(N)c(Cl)cc1C(=O)NCC1CCN2CCCC12` (stereo in doubt; 1E) [listing 1 of 2 here] registered a Ki in experiment [7] of 278 nM.
Still for that read-out and setting: as for `COc1cc(N)c(Cl)cc1C(=O)NC1CCN2CCCC12` (stereo in doubt; 1F) [listing 2 of 2 here], the figure is 14 nM.
`COc1cc(N)c(Cl)cc1C(=O)NC1CCN2CCCC1C2` (centres undefined) [RENZAPRIDE] came in with an ED50 in [2] of 44 nM. Further, the inhibition constant Ki in [3], in experiment [10], in [4], in experiment [5] and in [11] was above 10000 nM in each case. The E in [6] turned out to be 98%.
Compound `CCOc1cc(N)c(Cl)cc1C(=O)NC1CCN2CCCC12` (stereo in doubt; 1G) [listing 1 of 2 here] gave an inhibition constant Ki in experiment [7] of 8 nM.
On the same count and under the same terms, then `COc1cc(N)c(Cl)cc1C(=O)NC1CCN2CCCC12` (stereo in doubt; 1J) [listing 2 of 2 here], with 96 nM.
In [2], `CCOc1cc(N)c(Cl)cc1C(=O)NC1CCN2CCCC12` (stereo in doubt; 1G) [listing 2 of 2 here] gave an ED50 of 2270 nM.
Same read-out and setting: then `COc1cc(N)c(Cl)cc1C(=O)NCC1CCN2CCCC12` (stereo in doubt; 1E) [listing 2 of 2 here], with 280 nM.
The compound `CCN(CC)CCNC(=O)c1cc(Cl)c(N)cc1OC` [METOCLOPRAMIDE] returned an ED50 in experiment [2] of 24100 nM. The compound also displayed a Ki in [7] of 240 nM.
Consider `COc1cc(N)c(Cl)cc1C(=O)N[C@H]1CN2CCC1CC2` [(R)ZACOPRIDE], for which the inhibition constant Ki in experiment [1] is above 10000 nM; in experiment [8], 415 nM; in [7], 8 nM; in experiment [3] it was above 10000 nM; in experiment [10], above 10000 nM; in experiment [4] it was above 10000 nM. The inhibitory constant (Ki) in experiment [5] and in experiment [11] was above 10000 nM in each case. This compound also displayed an ED50 in experiment [2] of 505 nM. In addition, in [6], the E amounted to 96%.
Take `COc1cc(N)c(Cl)cc1C(=O)NC[C@H]1CCN2CCC[C@H]12`: in [2], the ED50 came out at 323 nM. Moreover, the inhibitory constant (Ki) in experiment [7] was determined as 66 nM.
`COc1cc(N)c(Cl)cc1C(=O)NC[C@@H]1CCN2CCC[C@@H]12` (relative stereo): the Ki in experiment [1] is above 10000 nM; in experiment [8] it was above 10000 nM; in experiment [7] it was 152 nM; in [3], above 10000 nM; in [10], above 10000 nM; in [4] it was above 10000 nM. In addition, the inhibition constant (Ki) in experiment [5] and in experiment [11] was above 10000 nM each time. In experiment [2], this compound yielded an ED50 of 23 nM. For the same compound, the E in experiment [6] was 93%.
